In ChEMBL document CHEMBL1141135, “A positron emission tomography radioligand for the in vivo labeling of metabotropic glutamate 1 receptor: (3-ethyl-2-[11C]methyl-6-quinolinyl)(cis- 4-methoxycyclohexyl)methanone” (J Med Chem, 2005) one finds ID/g and Ki data, which are given here for one molecule.

Data set [1] is described as follows: Uptake in rat hippocampus 30 minutes after administration of the radiolabeled [11C]-compound. The conditions noted are these: in vivo, 0.5 h. Format: ADME, tissue-based. An outline of the steps:
(§1)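 Male Sprague-Dawley rats received the [11C] radioligand iv and were sacrificed at 10, 30 or 60 min. Brain regions were dissected and radioactivity counted. Uptake is expressed as %ID/g, mean ± SD, n = 3 animals per group.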

Data set [2] is described as follows: Uptake in rat cerebellum 10 minutes after administration of the radiolabeled [11C]-compound. Format: ADME, tissue-based. The conditions noted are these: in vivo. Summed up: as §1
Data set [3] is described as follows: Uptake in rat blood 60 minutes after administration of the radiolabeled [11C]-compound. Type of data set: ADME, tissue-based. The conditions noted are these: 1 h.
A short description of data set [4]: Uptake in rat striatum 10 minutes after administration of the radiolabeled [11C]-compound. The settings on record: in vivo. Format: ADME, tissue-based. An outline of the steps: as §1
The nature of data set [5]: Uptake in rat cerebellum 60 minutes after administration of the radiolabeled [11C]-compound. The settings on record: in vivo, 1 h. Type of data set: ADME, tissue-based. Summed up:
as §1

Data set [6] in a line: Uptake in rat striatum 60 minutes after administration of the radiolabeled [11C]-compound. Type of data set: ADME, tissue-based. The settings on record: in vivo, 1 h. An outline of the steps:
as §1

A short description of data set [7]: Uptake in rat hippocampus 10 minutes after administration of the radiolabeled [11C]-compound. Format: ADME, tissue-based. The settings on record: in vivo. Summed up: as §1
A short description of data set [8]: Uptake in rat frontal cortex 30 minutes after administration of the radiolabeled [11C]-compound. Type of data set: ADME, tissue-based. The settings on record: in vivo, 0.5 h. An outline of the steps:
as §1

In data set [9] the target is Metabotropic glutamate receptor 5 (Rattus norvegicus, UniProt P31424). The data set can be described thus: In vitro affinity for cloned rat metabotropic glutamate 5 receptors stably expressed on CHO cells determined in radioligand binding assay. Type of data set: cell-based.
Data set [10] in a line: Uptake in rat medulla 10 minutes after administration of the radiolabeled [11C]-compound. The conditions noted are these: in vivo. Type of data set: ADME, tissue-based, Medulla of organ. Summed up: as §1
Data set [11] in a line: Uptake in rat blood 30 minutes after administration of the radiolabeled [11C]-compound. Type of data set: ADME, tissue-based. The settings on record: 0.5 h.
Data set [12] can be described thus: Uptake in rat medulla 60 minutes after administration of the radiolabeled [11C]-compound. Type of data set: ADME, tissue-based, Medulla of organ. The conditions noted are these: in vivo, 1 h. Summed up:
as §1

Data set [13] can be described thus: Uptake in rat hippocampus 60 minutes after administration of the radiolabeled [11C]-compound. Type of data set: ADME, tissue-based. The conditions noted are these: in vivo, 1 h. An outline of the steps:
as §1

A short description of data set [14]: Uptake in rat frontal cortex 60 minutes after administration of the radiolabeled [11C]-compound. Type of data set: ADME, tissue-based. The settings on record: in vivo, 1 h. Summed up:
as §1

For data set [15], the target named is Metabotropic glutamate receptor 1 (Rattus norvegicus, UniProt P23385). The data set can be described thus: In vitro affinity for cloned rat metabotropic glutamate 1 receptors stably expressed on CHO cells determined using [3H]-R214127 as radioligand. Format: cell-based.
Data set [16] is described as follows: Uptake in rat medulla 30 minutes after administration of the radiolabeled [11C]-compound. Type of data set: ADME, tissue-based, Medulla of organ. The conditions noted are these: in vivo, 0.5 h. An outline of the steps:
as §1

Data set [17] can be described thus: Uptake in rat frontal cortex 10 minutes after administration of the radiolabeled [11C]-compound. Format: ADME, tissue-based. The settings on record: in vivo. An outline of the steps: as §1
Data set [18] in a line: Uptake in rat striatum 30 minutes after administration of the radiolabeled [11C]-compound. Type of data set: ADME, tissue-based. The settings on record: in vivo, 0.5 h. An outline of the steps:
as §1

Data set [19] can be described thus: Uptake in rat blood 10 minutes after administration of the radiolabeled [11C]-compound. Format: ADME, tissue-based.
Data set [20] in a line: Uptake in rat cerebellum 30 minutes after administration of the radiolabeled [11C]-compound. Type of data set: ADME, tissue-based. The conditions noted are these: in vivo, 0.5 h. An outline of the steps:
as §1

Sequence of Metabotropic glutamate receptor 1 (P23385 whole entry): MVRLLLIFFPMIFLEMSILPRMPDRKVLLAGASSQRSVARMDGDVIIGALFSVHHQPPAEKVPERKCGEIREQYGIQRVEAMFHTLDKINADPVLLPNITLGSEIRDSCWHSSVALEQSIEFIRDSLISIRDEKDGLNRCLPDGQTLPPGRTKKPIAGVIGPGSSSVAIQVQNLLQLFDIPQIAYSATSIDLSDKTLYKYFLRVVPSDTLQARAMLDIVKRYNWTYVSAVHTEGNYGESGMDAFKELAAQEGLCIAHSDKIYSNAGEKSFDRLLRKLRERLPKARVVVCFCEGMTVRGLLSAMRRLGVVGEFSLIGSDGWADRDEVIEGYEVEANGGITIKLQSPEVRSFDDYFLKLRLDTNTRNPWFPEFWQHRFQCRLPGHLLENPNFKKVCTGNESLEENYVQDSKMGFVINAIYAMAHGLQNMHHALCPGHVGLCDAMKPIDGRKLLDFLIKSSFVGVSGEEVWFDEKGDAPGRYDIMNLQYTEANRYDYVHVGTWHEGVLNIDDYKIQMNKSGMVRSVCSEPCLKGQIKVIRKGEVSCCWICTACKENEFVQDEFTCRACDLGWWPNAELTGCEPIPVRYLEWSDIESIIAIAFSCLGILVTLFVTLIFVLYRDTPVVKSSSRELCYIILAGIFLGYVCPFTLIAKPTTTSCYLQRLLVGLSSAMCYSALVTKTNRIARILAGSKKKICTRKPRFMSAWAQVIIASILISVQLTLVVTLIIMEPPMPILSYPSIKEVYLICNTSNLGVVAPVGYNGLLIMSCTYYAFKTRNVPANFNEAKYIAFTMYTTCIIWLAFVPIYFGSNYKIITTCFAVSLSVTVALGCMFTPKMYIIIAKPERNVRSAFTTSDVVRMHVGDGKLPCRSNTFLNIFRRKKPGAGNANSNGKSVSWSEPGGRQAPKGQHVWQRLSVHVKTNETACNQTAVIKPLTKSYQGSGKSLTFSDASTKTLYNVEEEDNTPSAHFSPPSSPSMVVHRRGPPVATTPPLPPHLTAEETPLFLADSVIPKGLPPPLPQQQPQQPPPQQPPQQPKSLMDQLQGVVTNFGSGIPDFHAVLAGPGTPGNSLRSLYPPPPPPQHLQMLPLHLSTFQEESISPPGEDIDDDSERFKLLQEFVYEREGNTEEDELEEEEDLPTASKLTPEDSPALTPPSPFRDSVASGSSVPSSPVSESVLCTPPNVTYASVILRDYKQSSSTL
Sequence of Metabotropic glutamate receptor 5 (P31424 whole entry): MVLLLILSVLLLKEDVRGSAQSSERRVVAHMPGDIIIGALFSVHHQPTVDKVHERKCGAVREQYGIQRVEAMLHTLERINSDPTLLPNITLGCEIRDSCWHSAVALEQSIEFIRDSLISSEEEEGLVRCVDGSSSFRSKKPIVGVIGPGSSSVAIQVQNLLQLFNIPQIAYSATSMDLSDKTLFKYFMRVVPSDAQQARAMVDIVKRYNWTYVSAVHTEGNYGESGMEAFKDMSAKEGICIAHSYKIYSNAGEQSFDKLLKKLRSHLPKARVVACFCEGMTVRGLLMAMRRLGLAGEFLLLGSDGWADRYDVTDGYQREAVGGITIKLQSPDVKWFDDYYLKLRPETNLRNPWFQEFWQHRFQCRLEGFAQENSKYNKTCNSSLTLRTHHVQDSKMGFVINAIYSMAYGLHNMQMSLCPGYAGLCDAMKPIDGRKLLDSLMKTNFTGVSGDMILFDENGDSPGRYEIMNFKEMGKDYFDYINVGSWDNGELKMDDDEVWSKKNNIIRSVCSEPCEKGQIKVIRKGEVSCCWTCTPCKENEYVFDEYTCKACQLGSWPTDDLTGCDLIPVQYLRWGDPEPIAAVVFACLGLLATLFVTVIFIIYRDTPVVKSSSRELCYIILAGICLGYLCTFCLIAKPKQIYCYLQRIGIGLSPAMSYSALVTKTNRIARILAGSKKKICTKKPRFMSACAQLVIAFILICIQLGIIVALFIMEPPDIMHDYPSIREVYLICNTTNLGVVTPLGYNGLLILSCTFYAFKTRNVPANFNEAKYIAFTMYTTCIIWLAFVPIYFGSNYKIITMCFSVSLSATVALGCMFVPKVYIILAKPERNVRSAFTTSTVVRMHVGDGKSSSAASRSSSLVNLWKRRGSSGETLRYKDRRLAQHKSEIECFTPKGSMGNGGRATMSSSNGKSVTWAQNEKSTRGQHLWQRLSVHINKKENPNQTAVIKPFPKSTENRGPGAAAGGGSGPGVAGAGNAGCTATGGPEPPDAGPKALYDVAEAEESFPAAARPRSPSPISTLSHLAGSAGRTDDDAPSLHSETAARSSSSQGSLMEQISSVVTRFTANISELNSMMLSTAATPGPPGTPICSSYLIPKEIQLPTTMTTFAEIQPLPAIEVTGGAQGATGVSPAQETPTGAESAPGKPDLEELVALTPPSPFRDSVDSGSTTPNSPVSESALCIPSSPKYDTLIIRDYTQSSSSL

One may read the Ki as the equilibrium dissociation constant of an inhibitor or competing ligand from its target. A higher Ki goes with lower affinity. For `CCc1cc2cc(C(=O)[C@H]3CC[C@@H](OC)CC3)ccc2nc1C`, the ID/g in [1] is 0.17%; in data set [2], 1.24%; in data set [3], 0.2%; in [4], 0.73%; in data set [5], 0.27%; in data set [6], 0.1%. Further, the ID/g is reported as 0.58% in data set [7]; 0.13% in [8]; 0.47% in data set [10]; 0.26% in data set [11]; 0.07% in [12]; 0.1% in data set [13]. Also, the ID/g is 0.07% in data set [14]; 0.13% in data set [16]; 0.52% in [17]; 0.17% in [18]; 0.42% in data set [19]; 0.61% in data set [20]. For the same molecule, the Ki in data set [9] came to 2370 nM; in data set [15], 0.87 nM.
